The nature of data set [1]: Drug excretion in cancer patient feces at 80 uCi, iv administered as bolus infusion for 2 to 5 mins after 312 hrs by liquid scintillation counting. It counts as ADME, organism-based. As to conditions: human, in vivo. In short, it runs like this: (§1)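 Patients had one ~2 mg (~80 µCi) 14C-eribulin IV bolus over 2-5 min. Urine was pooled over 6 h periods to 48 h, then every 24 h. All faeces were collected and homogenised. Collection ran to day 8, or longer until daily recovery was <1% of administered activity (faeces up to 312 h). Faeces were solubilised and decolourised, then LSC counted with quench correction, as percentage of administered activity.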

The subject of data set [2] is Homo sapiens. Nature of the data set: Dose-normalized Cmax in cancer patient plasma assessed as total radioactivity at 2 mg, iv administered as bolus infusion for 2 to 5 mins by LC-MS/MS analysis/liquid scintillation counting. As to conditions: in vivo. It counts as ADME, organism-based. An outline of the steps: (§2)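 Six patients with advanced solid tumours got one ~2 mg (~80 µCi) 14C-eribulin IV bolus over 2-5 min. Venous blood was drawn into lithium heparin pre-dose, at end of infusion and 5 min-168 h after, then spun 2,000 g, 4 °C, 15 min. Plasma was counted in duplicate by LSC with quench correction. Non-compartmental analysis; dose-normalised values use actual administered dose.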

The test system of data set [3] is Homo sapiens. The experiment in a line: Dose-normalized AUC (0 to t) in cancer patient plasma assessed as total radioactivity at 2 mg, iv administered as bolus infusion for 2 to 5 mins by LC-MS/MS analysis/liquid scintillation counting. The data set is classed as ADME, organism-based. As to conditions: in vivo. In short, it runs like this:
as §2

For data set [4], the system named is Homo sapiens. The experiment in a line: Terminal half life in cancer patient assessed as total radioactivity at 2 mg, iv administered as bolus infusion for 2 to 5 mins by LC-MS/MS analysis/liquid scintillation counting. It counts as ADME, organism-based. As to conditions: in vivo. In short, it runs like this: as §2
Data set [5] has as its system Homo sapiens. Nature of the data set: Toxicity against cancer patient assessed as mortality at 80 uCi, iv administered as bolus infusion for 2 to 5 mins. To be noted: in vivo. The data set is classed as organism-based.
Data set [6] relates to Homo sapiens. The experiment in a line: AUC (0 to infinity) in cancer patient assessed as total radioactivity at 2 mg, iv administered as bolus infusion for 2 to 5 mins by LC-MS/MS analysis/liquid scintillation counting. It counts as ADME, organism-based, Plasma. Further details: dose 2 mg, time infinity, route intravenous. As to conditions: in vivo. In short, it runs like this: as §2

In data set [7] the test system is Homo sapiens. Nature of the data set: AUC (0 to t) in cancer patient assessed as total radioactivity at 2 mg, iv administered as bolus infusion for 2 to 5 mins by LC-MS/MS analysis/liquid scintillation counting. The data set is classed as ADME, organism-based, Plasma. To be noted: in vivo. In short, it runs like this: as §2
Data set [8] is described as follows: Drug excretion in cancer patient urine at 80 uCi, iv administered as bolus infusion for 2 to 5 mins after 312 hrs by liquid scintillation counting. As to conditions: human, in vivo. The data set is classed as ADME, organism-based. An outline of the steps: as §1
In data set [9] the test system is Homo sapiens. Nature of the data set: Dose-normalized AUC (0 to infinity) in cancer patient plasma assessed as total radioactivity at 2 mg, iv administered as bolus infusion for 2 to 5 mins by LC-MS/MS analysis/liquid scintillation counting. The data set is classed as ADME, organism-based. As to conditions: in vivo. An outline of the steps:
as §2

For data set [10], the system named is Homo sapiens. Nature of the data set: Cmax in cancer patient plasma assessed as total radioactivity at 2 mg, iv administered as bolus infusion for 2 to 5 mins by LC-MS/MS analysis/liquid scintillation counting. It counts as ADME, organism-based. On the set-up: dose 2 mg, route intravenous. As to conditions: in vivo. In short, it runs like this:
as §2

Data set [11] is described as follows: Drug excretion in cancer patient urine at 80 uCi, iv administered as bolus infusion for 2 to 5 mins after 168 hrs by liquid scintillation counting. As to conditions: human, in vivo. The data set is classed as ADME, organism-based. In short, it runs like this: as §1
Data set [12] deals with Homo sapiens. Nature of the data set: Toxicity against cancer patient assessed as severe adverse event at 80 uCi, iv administered as bolus infusion for 2 to 5 mins. It counts as organism-based. As to conditions: in vivo.
A short description of data set [13]: Drug excretion in cancer patient feces at 80 uCi, iv administered as bolus infusion for 2 to 5 mins after 168 hrs by liquid scintillation counting. It counts as ADME, organism-based. To be noted: human, in vivo. An outline of the steps:
as §1

In data set [14] the test system is Homo sapiens. The experiment in a line: Drug excretion in cancer patient treated with [14C]eribulin acetate at 2 mg, iv administered as bolus infusion for 2 to 5 mins after 168 hrs by LC-MS/MS analysis. It counts as ADME, organism-based. As to conditions: in vivo. An outline of the steps: (§3)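 Patients got a ~2 mg (~80 µCi) 14C-eribulin IV bolus over 2-5 min. Urine was collected in 6 h periods to 48 h, then in 24 h periods. All faeces were collected and homogenised until daily recovery was <1% of dose; four patients continued to 312 h. Unchanged eribulin was measured by LC-MS/MS (faeces 0.1–25 µg/g) and total radioactivity by LSC. Results are % of the administered dose, mean ± SD.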

Data set [15] relates to Homo sapiens. The experiment in a line: Dose-normalized AUC (0 to t) in cancer patient plasma at 2 mg, iv administered as bolus infusion for 2 to 5 mins by LC-MS/MS analysis/liquid scintillation counting. The data set is classed as ADME, organism-based. As to conditions: in vivo. An outline of the steps: (§4)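 Single ~2 mg (~80 µCi) 14C-eribulin IV bolus over 2-5 min in 6 cancer patients; actual doses were 1.75-3.01 mg. Plasma eribulin was measured by LC-MS/MS and total radioactivity by liquid scintillation counting with quench correction. Cmax, AUC0-t and AUC0-∞ came from non-compartmental analysis and were divided by the actual dose. TRA AUC0-∞ used n=5.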

In data set [16] the test system is Homo sapiens. Nature of the data set: Apparent volume of distribution in the terminal phase in cancer patient at 2 mg, iv administered as bolus infusion for 2 to 5 mins by LC-MS/MS analysis. The data set is classed as ADME, organism-based. As to conditions: in vivo. An outline of the steps:
(§5)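 Six patients with advanced solid tumours received a single ~2 mg (~80 µCi) 14C-eribulin IV bolus over 2-5 min. Plasma was sampled from pre-dose to 168 h after end of infusion, using lithium-heparin tubes centrifuged at 4 °C. Eribulin was quantified by validated LC-MS/MS (m/z 730→712) and corrected ×2.03 for total eribulin. CL, CLr and Vz came from non-compartmental analysis. Values are mean ± SD, n=6.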

Data set [17] is described as follows: Drug excretion in patient urine assessed as unchanged compound level at 0.25 to 1.4 mg/m2 administered 1 hr, iv infusion after 72 hrs. To be noted: human, read-out: Drug excretion. The data set is classed as ADME, organism-based.
Data set [18] can be described thus: Drug excretion in patient urine assessed as unchanged compound at 0.25 to 4 mg/m2 administered 1 hr, iv infusion every 21 days after 72 hrs. It counts as ADME, organism-based. As to conditions: human, read-out: Drug excretion.
Data set [19] has as its system Homo sapiens. The experiment in a line: Dose-normalized AUC (0 to infinity) in cancer patient plasma at 2 mg, iv administered as bolus infusion for 2 to 5 mins by LC-MS/MS analysis/liquid scintillation counting. The data set is classed as ADME, organism-based. To be noted: in vivo. An outline of the steps: as §4
For data set [20], the system named is Homo sapiens. Nature of the data set: Dose-normalized Cmax in cancer patient plasma at 2 mg, iv administered as bolus infusion for 2 to 5 mins by LC-MS/MS analysis/liquid scintillation counting. The data set is classed as ADME, organism-based. To be noted: in vivo. In short, it runs like this:
as §4

Data set [21] relates to Homo sapiens. The experiment in a line: Drug excretion in cancer patient treated with [14C]eribulin acetate at 2 mg, iv administered as bolus infusion for 2 to 5 mins after 312 hrs by LC-MS/MS analysis. The data set is classed as ADME, organism-based. As to conditions: in vivo. An outline of the steps:
as §3

Data set [22] in a line: Renal clearance in cancer patient at 2 mg, iv administered as bolus infusion for 2 to 5 mins by LC-MS/MS analysis. As to conditions: human, in vivo. It counts as ADME, organism-based, Kidney. In short, it runs like this:
as §5

A short description of data set [23]: Terminal half life in breast cancer patient. It counts as ADME, organism-based. As to conditions: human, in vivo; read-out: beta t1/2 (converted).
Data set [24] in a line: Clearance in cancer patient at 2 mg, iv administered as bolus infusion for 2 to 5 mins by LC-MS/MS analysis. To be noted: human, in vivo. The data set is classed as ADME, organism-based. In short, it runs like this:
as §5

Usually clearance stands for the rate of elimination divided by the concentration. A high value points to a high capacity for elimination.

With `C=C1C[C@@H]2CC[C@@]34C[C@H]5O[C@H]6[C@@H](O3)[C@H]3O[C@H](CC[C@@H]3O[C@H]6[C@H]5O4)CC(=O)C[C@@H]3[C@@H](OC)[C@@H](C[C@H](O)CN)O[C@H]3C[C@H]3O[C@@H](CC[C@@H]1O2)C[C@@H](C)C3=C.CC(=O)O`, the Drug excretion was found to be 81.5% in data set [1], 8.9% in data set [8], 8.9% in [11] and 77.6% in data set [13]. Moreover, the Cmax/dose in the data set with Homo sapiens [2] is 224 ngequiv/ml/mg. The AUCt/dose in the data set with Homo sapiens [3] amounted to 269 ngequiv.hr/ml/mg. Also, in the data set on Homo sapiens [4], the “beta t1/2” value amounted to 42.3 h. The Activity entry with Homo sapiens [5] and with Homo sapiens [12] was “Non-toxic” throughout. The AUC in the data set on Homo sapiens [6] is reported as 753 ng.Eq.hr/ml. Moreover, the AUCt with Homo sapiens [7] is recorded as 568 ng.Eq.hr/ml. Further, in the data set on Homo sapiens [9], the AUC/dose is listed as 357 ngequiv.hr/ml/mg. Moreover, in the data set with Homo sapiens [10], the Cmax is 449 ng.Eq/ml.
Consider `C=C1C[C@@H]2CC[C@@]34C[C@H]5O[C@H]6[C@@H](O3)[C@H]3O[C@H](CC[C@@H]3O[C@H]6[C@H]5O4)CC(=O)C[C@@H]3[C@@H](OC)[C@@H](C[C@H](O)CN)O[C@H]3C[C@H]3O[C@@H](CC[C@@H]1O2)C[C@@H](C)C3=C.CS(=O)(=O)O` [ERIBULIN MESYLATE], for which the values for the Drug excretion in the data set with Homo sapiens [14] and in the data set on Homo sapiens [21] were 68% and 68.6%, respectively. This molecule also displayed an AUCt/dose in the data set with Homo sapiens [15] of 301 ng·h/mL/mg. Further, the Vz/F in the data set with Homo sapiens [16] was determined as 247 L. The dose excreted at 72 h was 5% in data set [17] and 7% in [18]. For the same molecule, the AUC/dose with Homo sapiens [19] amounted to 328 ng·h/mL/mg. In addition, the Cmax/dose in the data set on Homo sapiens [20] was 222 ng/mL/mg. In data set [22], this molecule had a CL renal of 5 mL/min. The half-life in data set [23] was 36 h. In [24], this molecule gave a clearance of 65.5 mL/min.

(Values after ChEMBL document CHEMBL3526070, “Mass balance study of [¹⁴C]eribulin in patients with advanced solid tumors” (Drug Metab Dispos, 2012).)
